This is an account of results in ChEMBL document CHEMBL5042520, “Design, synthesis and in vitro evaluation of novel SARS-CoV-2 3CLpro covalent inhibitors” (Eur J Med Chem, 2022).

Where only a bound is given, the exact number is not on record here.

The subject of the first assay is Severe acute respiratory syndrome coronavirus 2. As to the kind of experiment: Inhibition of SARS-CoV-2 3CL protease at 50 uM using DABCYL-KTSAVLQ-SGFRKME-EDANS as substrate preincubated with enzyme for 30 mins followed by substrate addition and measured after 1 hr by fluorescence spectrophotometry relative to control. As to conditions: time 1.5 hrs. The essentials:
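SARS-CoV-2 3CLpro was expressed in E. coli BL21(DE3) and purified on a HisTrap column. Enzyme at 150 nM (114 nM after inhibitor addition) in assay buffer with 1 mM DTT was preincubated 30 min at room temperature with 50 μM final compound from DMSO. Then 11.76 μM final substrate was added. Fluorescence (ex 360/em 460 nm) was followed for ≥1 h. Initial slopes were compared with a DMSO control. Run in duplicate.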
By inhibition is commonly meant the drop in the measured response relative to a control, in per cent. High values mean a response far below the control, low ones a response near the control. With `CC(C)(C)c1ccc(N(C(=O)C2=CCCC2)C(C(=O)NC2CCCCC2)c2cncc3ccccc23)cc1` (centres undefined), the inhibition was less than 5%.
`CC(C)(C)c1ccc(NC(C(=O)NC2CCCCC2)c2cccnc2)cc1` (centres undefined) came in with an inhibition of 28%.
Same read-out and setting: the same measure for `CC#CC(=O)N(c1ccc(C(C)(C)C)cc1)C(C(=O)NC(C)(C)C)c1cccnc1` (centres undefined): 93%.
The same measure, in the same setting: the same measure for `C=CS(=O)(=O)N(c1ccc(C(C)(C)C)cc1)C(C(=O)N[C@@H](C)c1ccccc1)c1cccnc1` (mixture of isomers; 14g) [listing 1 of 2 here]: more than 95%; for `CC(C)(C)c1ccc(N(C(=O)C(=O)C(F)(F)F)C(C(=O)NC2CCCCC2)c2cccnc2)cc1` (centres undefined): 77%.
Still for that read-out and setting: the same measure for `C=C(C)C(=O)N(c1ccc(C(C)(C)C)cc1)C(C(=O)NC1CCCCC1)c1cccnc1` (centres undefined): 30%.
Compound `CC(C)(C)c1ccc(N(C(=O)C2=CCCC2)C(C(=O)NC2CCCCC2)c2cccnc2)cc1` (centres undefined) had an inhibition of 55%.
Same read-out and setting: the same measure for `N#CCNC(C(=O)NC1CCCCC1)c1cccnc1` (centres undefined): 25%; for `CC(C)(C)c1ccc(N(C(=O)c2c[nH]cn2)C(C(=O)NC2CCCCC2)c2cccnc2)cc1` (centres undefined): more than 95%; for `CC(C)(C)c1ccc(N(C(=O)CCl)C(C(=O)NC2CCCCC2)c2ccncc2)cc1` (centres undefined): more than 95%.
Compound `CC#CC(=O)N(c1ccc(C(C)(C)C)cc1)C(C(=O)NC1CCCCC1)c1cn[nH]c1` (centres undefined) displayed an inhibition of 19%.
On the same count and under the same terms, the result for `CC#CC(=O)N(c1ccc(C(C)(C)C)cc1)C(C(=O)NC1CCCCC1)c1cccnc1` (centres undefined) reads more than 95%; that for `CC#CC(=O)N(c1ccc(C(C)(C)C)cc1)C(C(=O)NC1CCCCC1)c1cnc2ccccc2c1` (centres undefined), 80%.
Still for that read-out and setting: the same measure for `CC(=O)N(c1ccc(C(C)(C)C)cc1)C(C(=O)NC1CCCCC1)c1cccnc1` (centres undefined): 25%; for `Cc1cnc(C(C(=O)NC2CCCCC2)N(C(=O)CCl)c2ccc(C(C)(C)C)cc2)cn1` (centres undefined): more than 95%.
The same measure, in the same setting: the result for `C=CC(=O)N(c1ccc(C(C)(C)C)cc1)C(C(=O)NC1CCCCC1)c1cccnc1` (centres undefined) reads 84%; that for `CC(C)(C)c1ccc(N(C(=O)C2=CCCC2)C(C(=O)NC2CCCCC2)c2cncnc2)cc1` (centres undefined), 38%.
Consider `C=CS(=O)(=O)N(c1ccc(C(C)(C)C)cc1)C(C(=O)NCCCc1ccccc1)c1cccnc1` (centres undefined), for which the inhibition was more than 95%.
Same read-out and setting: the result for `CC(=O)C(=O)N(c1ccc(C(C)(C)C)cc1)C(C(=O)NC1CCCCC1)c1cccnc1` (centres undefined) reads 92%; that for `CC(C)(C)c1ccc(N(C(=O)C#CCO)C(C(=O)NC2CCCCC2)c2cccnc2)cc1` (centres undefined), more than 95%; that for `CC(C)(C)c1ccc(N(C(=O)C2=CCCCC2)C(C(=O)NC2CCCCC2)c2cccnc2)cc1` (centres undefined), 52%.
On the same count and under the same terms, the result for `CC(C)(C)c1ccc(N(C(=O)C2=CCCC2)C(C(=O)NC2CCCCC2)c2cnc3ccccc3c2)cc1` (centres undefined) reads 18%; that for `CC#CC(=O)N(c1ccc(OC)cc1)C(C(=O)NC1CCCCC1)c1cccnc1` (centres undefined), 39%; that for `C/C=C/C(=O)N(c1ccc(C(C)(C)C)cc1)C(C(=O)NC1CCCCC1)c1ccncc1` (centres undefined), 24%.
Same read-out and setting: the same measure for `C/C=C/C(=O)N(c1ccc(C(C)(C)C)cc1)C(C(=O)NC(C)(C)C)c1cccnc1` (centres undefined): 33%; for `CCOC(=O)N(c1ccc(C(C)(C)C)cc1)C(C(=O)NC1CCCCC1)c1cccnc1` (centres undefined): 35%.
Consider `CC(C)(C)c1ccc(N(C(=O)/C=C/c2ccccc2)C(C(=O)NC2CCCCC2)c2cccnc2)cc1` (centres undefined), for which the inhibition came out at 44%.
Regarding `CC#CC(=O)N(c1ccc(OC(F)F)cc1)C(C(=O)NC1CCCCC1)c1cccnc1` (centres undefined), the inhibition amounted to 77%.
Regarding `CC(C)(C)c1ccc(N(C(=O)C2=CCCC2)C(C(=O)NC2CCCCC2)c2cnc[nH]2)cc1` (centres undefined), the inhibition was 24%.
`O=C(NC1CCCCC1)C(c1cccnc1)N1CCC1=O` (centres undefined) registered an inhibition of less than 5%.
`CC(C)(C)c1ccc(N(C(=O)CF)C(C(=O)NC2CCCCC2)c2cccnc2)cc1` (centres undefined) displayed an inhibition of 30%.
On the same count and under the same terms, the same measure for `CC(C)(C)c1ccc(N(CC#N)C(C(=O)NC2CCCCC2)c2cccnc2)cc1` (centres undefined): less than 5%.
Still for that read-out and setting: the result for `CC#CC(=O)N(c1cccc(NC(C)=O)c1)C(C(=O)NC1CCCCC1)c1cccnc1` (centres undefined) reads 43%; that for `C=CS(=O)(=O)N(c1ccc(C(C)(C)C)cc1)C(C(=O)N[C@@H](C)c1ccccc1)c1cccnc1` (mixture of isomers; 14h) [listing 1 of 2 here], more than 95%; that for `CC#CC(=O)N(c1ccc(C(C)(C)C)cc1)C(C(=O)NC1CCCCC1)c1nc2ccccc2s1` (centres undefined), 54%.
The compound `C/C=C/C(=O)N(c1ccc(C(C)(C)C)cc1)C(C(=O)NC1CCCCC1)c1cccnc1` (centres undefined) displayed an inhibition of 63%.
In turn, `CC(C)(C)c1ccc(N(C(=O)C2=CCCC2)C(C(=O)NC2CCCC2)c2cccnc2)cc1` (centres undefined) came in with an inhibition of 16%.
The same measure, in the same setting: the same measure for `CC(C)(C)c1ccc(N(C(=O)C2=CCCC2)C(C(=O)NC2CCCCC2)c2ccsc2)cc1` (centres undefined): 22%; for `CC#CC(=O)N(c1ccc(C(C)(C)C)cc1)C(CN1CC(=O)NC1=O)C(=O)NC1CCCCC1` (centres undefined): 10%; for `CC#CC(=O)N(c1ccc(F)cc1)C(C(=O)NC1CCCCC1)c1cccnc1` (centres undefined): 65%.
`CCOC(=O)/C=C/C(=O)N(c1ccc(C(C)(C)C)cc1)C(C(=O)NC1CCCCC1)c1cccnc1` (centres undefined): the inhibition is 59%.
With `CC#CC(=O)N(Cc1ccccc1)C(C(=O)NC1CCCCC1)c1cccnc1` (centres undefined), the inhibition is less than 5%.
Same read-out and setting: the result for `CC#CC(=O)N(c1ccc(NC(C)=O)cc1)C(C(=O)NC1CCCCC1)c1cccnc1` (centres undefined) reads 23%; that for `CC(C)(C)c1ccc(N(C(=O)CCl)C(C(=O)NC2CCCCC2)c2ccsc2)cc1` (centres undefined), 22%; that for `CC#CC(=O)N(c1ccc(C(C)(C)C)cc1)C(C(=O)NC1CCCCC1)c1csc2ccccc12` (centres undefined), 57%.
Same read-out and setting: the result for `CC(=O)N(c1ccc(C(C)(C)C)cc1)C(C(=O)NC(C)(C)C)c1cccnc1` (centres undefined) reads less than 5%; that for `CC#CC(=O)NC(C(=O)NC1CCCCC1)c1cccnc1` (centres undefined), 10%.
The same measure, in the same setting: the same measure for `CC(C)(C)c1ccc(N(C(=O)C2=CCCC2)C(C(=O)NC2CCCCC2)c2ccncc2)cc1` (centres undefined): 19%; for `C/C=C(\C)C(=O)N(c1ccc(C(C)(C)C)cc1)C(C(=O)NC1CCCCC1)c1cccnc1` (centres undefined): 47%; for `CC(=O)C(=O)N(c1cccc(C)c1)C(C(=O)NC1CCCCC1)c1cccnc1` (centres undefined): less than 5%.
In turn, `CC(C)(C)c1ccc(N(C(=O)C2=CCCC2)C(C(=O)NC2CCCCC2)c2nc3ccccc3s2)cc1` (centres undefined) had an inhibition of less than 5%.
`CC(C)(C)NC(=O)C(c1cccnc1)N(C(=O)c1ccco1)c1ccc(C(C)(C)C)cc1` (centres undefined): the inhibition is more than 95%.
`C=CC(=O)N(c1ccc(C(C)(C)C)cc1)C(C(=O)NC(C)(C)C)c1cccnc1` (centres undefined) came in with an inhibition of 68%.

Target in the next assay: not listed separately
As to the kind of experiment: Inhibition of SARS-CoV-2 3CL protease using DABCYL-KTSAVLQ-SGFRKME-EDANS as substrate preincubated with enzyme for 30 mins followed by substrate addition and measured after 1 hr by fluorescence spectrophotometry. The arrangement: species or system Severe acute respiratory syndrome coronavirus 2.
Conditions: not given
As usually defined, the IC50 is the point on the concentration scale where inhibition reaches its midpoint. A low value points to higher potency. `CC#CC(=O)N(c1ccc(C(C)(C)C)cc1)C(C(=O)NC(C)(C)C)c1cccnc1` (centres undefined): inhibition was half-maximal at 15 µM (IC50).
In turn, `CC(C)(C)c1ccc(N(C(=O)C(=O)C(F)(F)F)C(C(=O)NC2CCCCC2)c2cccnc2)cc1` (centres undefined) returned an IC50 of 12.4 µM.
For the compound `CC(C)(C)c1ccc(N(C(=O)CCl)C(C(=O)NC2CCCCC2)c2ccncc2)cc1` (centres undefined), the IC50 is 0.84 µM.
As for `CC#CC(=O)N(c1ccc(C(C)(C)C)cc1)C(C(=O)NC1CCCCC1)c1cccnc1` (centres undefined), the IC50 was 5.3 µM.
Same read-out and setting: the result for `Cc1cnc(C(C(=O)NC2CCCCC2)N(C(=O)CCl)c2ccc(C(C)(C)C)cc2)cn1` (centres undefined) reads 0.98 µM; that for `C=CS(=O)(=O)N(c1ccc(C(C)(C)C)cc1)C(C(=O)NCCCc1ccccc1)c1cccnc1` (centres undefined), 0.52 µM.
`CC(=O)C(=O)N(c1ccc(C(C)(C)C)cc1)C(C(=O)NC1CCCCC1)c1cccnc1` (centres undefined) returned an IC50 of 5.2 µM.
The same measure, in the same setting: the result for `CC(C)(C)c1ccc(N(C(=O)C#CCO)C(C(=O)NC2CCCCC2)c2cccnc2)cc1` (centres undefined) reads 0.85 µM; that for `CC#CC(=O)N(c1ccc(OC(F)F)cc1)C(C(=O)NC1CCCCC1)c1cccnc1` (centres undefined), 45.1 µM; that for `C=CS(=O)(=O)N(c1ccc(C(C)(C)C)cc1)C(C(=O)N[C@@H](C)c1ccccc1)c1cccnc1` (mixture of isomers; 14g) [listing 2 of 2 here], 0.32 µM.
The same measure, in the same setting: the same measure for `C=CS(=O)(=O)N(c1ccc(C(C)(C)C)cc1)C(C(=O)N[C@@H](C)c1ccccc1)c1cccnc1` (mixture of isomers; 14h) [listing 2 of 2 here]: 6 µM.
